Laboratory results published in paper PMC3166234 (Analytical biochemistry, 2011).

Target: PFKFB3 2-kinase (Homo sapiens, UniProt Q16875)
Test: Steady-state inhibition kinetics of the PFKFB3 2-kinase
Format: biochemical
Outline: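 Recombinant human PFKFB3 2-kinase run in a two-step assay. F-2,6-P2 is first made with enzyme in TES pH 8.0, DTT, MgCl2 and Tween at 25°C, then stopped with KOH and neutralised. The product then allosterically activates PPi:PFK in an aldolase/TIM/GDH–NADH coupled system, read as A340 over 30 min. F-6-P, ATP and/or inhibitor concentrations are varied to define the inhibition type.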

Sequence of PFKFB3 2-kinase (Q16875 whole entry): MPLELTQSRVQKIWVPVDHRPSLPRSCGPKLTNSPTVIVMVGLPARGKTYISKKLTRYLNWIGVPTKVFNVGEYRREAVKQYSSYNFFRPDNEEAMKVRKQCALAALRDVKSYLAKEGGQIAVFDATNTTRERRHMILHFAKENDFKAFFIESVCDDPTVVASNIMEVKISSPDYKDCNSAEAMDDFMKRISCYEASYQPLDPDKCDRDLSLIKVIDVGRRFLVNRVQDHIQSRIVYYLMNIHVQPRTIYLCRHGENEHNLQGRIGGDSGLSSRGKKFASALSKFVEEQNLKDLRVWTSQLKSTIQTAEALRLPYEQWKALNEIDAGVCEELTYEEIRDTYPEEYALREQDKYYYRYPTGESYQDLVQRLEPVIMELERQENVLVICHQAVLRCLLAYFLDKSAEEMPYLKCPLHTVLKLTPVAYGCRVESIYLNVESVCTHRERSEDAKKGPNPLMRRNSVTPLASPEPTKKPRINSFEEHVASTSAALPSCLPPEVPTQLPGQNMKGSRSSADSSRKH

## CCOC(=O)/C=C(/C)Sc1cc(O)c2ccccc2c1O [NSC278631]
ATP varied
  type of inhibition against ATP: uncompetitive
F-6-P varied
  type of inhibition against F-6-P: competitive
